Compound activity from PubChem.
SR-BI DiI inh – mouse SR-BI HDL lipid transfer inhibition | Q61009 | ldlA[mSR-BI] CHO cells, DiI-HDL uptake fluorescence, 3 h | inhibition, % at 12.5 µM | 0.96% of 320,000 active;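 active = mean replicate inhibition of at least 70% and a set share of replicates each scoring 70 or more; inconclusive = meets just one of the two criteria; inactive = fails both criteria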;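 note: 0% = median of neutral control wells and 100% = median of positive control wells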
CDK5 inh – blocks human CDK5/p35 kinase activity; Q00535+Q15078; Recombinant CDK5/p35, ADP-Glo luminescence, 60 min; inhibition, % at 10 µM; 0.01% of 330,000 active; AID 488839;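 active = highest replicate inhibition of at least 50% and at least 75% of replicates reaching 50%; inconclusive = only one of the two criteria met; inactive = both criteria failed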;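 note: plate controls were DMSO neutral control for no effect and GW8510 at 10 µM for full effect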
Target sequence (Q00535 whole entry, looked up): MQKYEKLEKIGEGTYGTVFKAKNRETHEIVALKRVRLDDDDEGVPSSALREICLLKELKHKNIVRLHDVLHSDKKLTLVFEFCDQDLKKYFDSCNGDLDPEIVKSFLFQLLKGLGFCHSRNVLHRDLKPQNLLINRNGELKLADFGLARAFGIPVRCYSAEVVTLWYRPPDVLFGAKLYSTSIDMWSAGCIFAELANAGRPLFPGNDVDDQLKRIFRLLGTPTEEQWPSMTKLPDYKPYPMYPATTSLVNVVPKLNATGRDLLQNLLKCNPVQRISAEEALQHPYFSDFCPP
Target sequence (Q15078 whole entry, looked up): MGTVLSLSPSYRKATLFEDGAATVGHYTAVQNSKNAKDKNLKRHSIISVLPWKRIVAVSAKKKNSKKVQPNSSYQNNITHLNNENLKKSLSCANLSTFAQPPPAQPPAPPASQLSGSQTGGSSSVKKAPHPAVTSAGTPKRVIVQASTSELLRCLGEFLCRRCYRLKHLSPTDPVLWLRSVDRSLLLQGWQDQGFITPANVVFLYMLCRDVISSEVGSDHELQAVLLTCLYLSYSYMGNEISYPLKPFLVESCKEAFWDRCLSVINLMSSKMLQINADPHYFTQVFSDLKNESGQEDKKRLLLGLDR
SR-BI uptake up – SR-BI HDL lipid transfer activation; CHO ldlA[mSR-BI] cells, DiI-HDL uptake fluorescence, 3 h; 100 = double the neutral-control signal; activation, % at 12.5 µM; 0.096% of 320,000 active;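 active = mean replicate activation of at least 60% and every replicate at or above 60%; inconclusive = mean or all-replicate condition met, but not both; inactive = mean below 60% and not all replicates reaching 60%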;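 note: 0% = median plate neutral-control signal and 100% = twice that signal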
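Material: SR-BI-overexpressing, LDLR-lacking CHO cells; schedule: compound exposure 3 h, 37 °C; reagent: DiI-labelled HDL at 10 µg/mL final; technique: bottom-read fluorescence, 550/595 nm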
dFosB act-1 – enhances mouse delta FosB homodimer DNA binding | 0.99% of 340,000 active | AID 493131 | activation, % at 25 µM | P13346 | purified delta FosB, TAMRA-CDK5 oligo fluorescence polarization; percent of positive-control signal above neutral wells;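 active = mean activation above about 17%, with every replicate also reaching it, limit read from the data, passing the limit was not always enough; inconclusive = only one of the two conditions met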
PKA-R2B activ – PKA-R2B complex activation | P22694+P31323 | PKA-R2B holoenzyme dissociation, Cy5-IP20 fluorescence polarization; R2B truncated from residue 108, S112A mutant; 0% DMSO only, 100% 113 µM cGMP | activation, % at 11.4 µM | 0.079% of 340,000 active | AID 504700;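 active = activation above a cutoff set at the mean over all compounds plus 3 SD, cut at about 18% in these data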;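 note: higher means more holoenzyme dissociation and a rise in polarization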
PKA-R1A activ – activators of PKA-R1A complex | activation, % at 11.4 µM | 0.083% of 340,000 active | P00514+P68181 | PKA-R1A dissociation, Cy5-IP20 fluorescence polarization; scaled: DMSO 0%, 113 µM cGMP 100%;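 active = percent activation above the mean of all tested compounds plus 3 SD, cut at about 19% in these data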;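 note: higher means more PKAc released from R1A so a rise in polarization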
dFosB act-2 – enhances mouse delta FosB homodimer binding to DNA. shares compounds with dFosB act-1. purified delta FosB, TAMRA-CDK5 oligo fluorescence polarization; normalised: neutral wells 0, positive control 100. activation, % at 24.9 µM. 2,400 tested, under 10 active. AID 588690;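 active = highest replicate activation at or above 34% and every replicate reaching that threshold; inconclusive = meets only one of the two criteria; inactive = meets neither criterion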;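 note: higher polarization means more probe DNA bound by delta FosB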
The depositor's hits bear a star; ? = inconclusive; / = not tested or not shown. Most compounds without a hit are left out; they make up all but 2.1% or so of the library.

SMILES | SR-BI DiI inh | CDK5 inh | SR-BI uptake up | dFosB act-1 | PKA-R2B activ | PKA-R1A activ | dFosB act-2
COc1cc(/C=C/C(=O)Nc2ccc(S(=O)(=O)Nc3onc(C)c3C)cc2)cc(OC)c1OC | 5 | -3 | -5 | 3 | -6 | -3 | /
NC(=O)CNC(=O)C1CCN(S(=O)(=O)c2ccc(-n3cnnn3)cc2)CC1 | -16 | 4 | 16 | -6 | 9 | -5 | /
COc1cc(/C=N/NC(=O)c2cc(C3CC3)[nH]n2)cc(OC)c1OC | 26 | -2 | -26 | 20* | 1 | 1 | -1
COc1ccc(C(=O)N2CCNC(=O)C2)cc1S(=O)(=O)Nc1ccc(Br)cc1 | -38 | 0 | 38 | -5 | -14 | -1 | /
O=C(CCC(=O)NNC(=O)COc1ccc(Br)cc1Br)NCc1ccccc1 | -5 | 1 | 5 | 34* | / | / | 3
COc1ccccc1CCNC(=O)c1cc(-c2ccccn2)nc2ccccc12 | 16 | -1 | -16 | -4 | 12 | -5 | /
Cc1nn(Cc2ccc(Cl)cc2)c(C)c1NC(=O)c1cc(-c2ccc3c(c2)OCO3)on1 | 27 | 1 | -27 | 58* | 3 | -7 | 7
Cc1cccc(NC(=O)c2ccc(S(=O)(=O)NCc3ccco3)cc2)n1 | 6 | 1 | -6 | 33* | 1 | -5 | 0
O=[N+]([O-])c1ccccc1C=NNC(=S)NN=Cc1ccccc1[N+](=O)[O-] | 43 | -1 | -43 | -5 | 2 | 6 | /
C=CCn1c(SCC(=O)Nc2sccc2C#N)nc2sc(C)c(C)c2c1=O | -38 | -3 | 38 | 23* | 1 | -10 | -6
Cc1ccc(-n2nc3c(=O)n(CCCC(=O)NCc4ccccc4Cl)nc(C)c3c2C)cc1 | 13 | 1 | -13 | -5 | 1 | 2 | /
COc1cc(/C=C/C(=O)Nc2ccc(C)cc2)cc(OC)c1OC | 52 | 0 | -52 | 1 | -11 | -6 | /
COc1ccc(C(=O)Cn2cnc3ccc(Cl)cc3c2=O)cc1F | 10 | 0 | -10 | 26* | 2 | 1 | 0
O=[N+]([O-])c1cc2c(cc1/C=N/Nc1nc(Nc3ccccc3)nc(N3CCCCC3)n1)OCO2 | 68 | -1 | -68 | 38* | -9 | -2 | 0
COc1ccccc1NC(=O)Cn1nnc(C(=O)NCc2cccs2)c1N | 3 | 0 | -3 | 22* | 9 | -9 | -7
Cc1noc(C)c1NC(=O)Nc1ccc2c(c1)CC(=O)N([C@@H](C)CO)C[C@@H](C)[C@@H](CN(C)C(=O)Nc1cccc3ccccc13)O2 | 9 | 0 | -9 | -7 | -8 | -8 | /
COc1ccccc1NC(=O)Cn1nnc(C(=O)NCCc2ccccc2)c1N | 30 | -1 | -30 | 40* | 5 | -2 | 1
CC(C)n1c(SCC(=O)NC2CCCCC2)nnc1-c1ccco1 | / | 1 | / | -4 | -2 | 3 | /
CCOc1cccc(CNCCO)c1OCc1ccc(Cl)cc1Cl | -19 | -1 | 19 | -12 | -6 | 0 | /
O=C(CNC(=O)c1ccc(Br)o1)NCC1CCCCC1 | 2 | -1 | -2 | 5 | -2 | -2 | /
Cc1cccc(NC(=S)N/N=C/c2ccc(Cl)c([N+](=O)[O-])c2)c1 | 0 | 0 | 0 | 20* | 5 | -1 | -2
O=C(NC1CCCCC1)c1ccc(CNc2nc(=S)[nH]c3ccccc23)cc1 | 7 | -1 | -7 | 19* | -5 | -3 | 2
O=C(Nn1cnnc1)c1ccc(Cl)c(Cl)c1 | -14 | 1 | 14 | 0 | -4 | 3 | /
C=CCN(C(=O)COc1ccccc1)c1nnc(-c2ccncc2)s1 | 16 | 0 | -16 | 22* | -6 | -4 | 1
Cc1ccc(CNC(=O)c2nnn(CC(=O)Nc3cccc(C)c3C)c2N)cc1 | -22 | 1 | 22 | 66* | -14 | -8 | -1
SMILES | SR-BI DiI inh | CDK5 inh | SR-BI uptake up | dFosB act-1 | PKA-R2B activ | PKA-R1A activ | dFosB act-2
COc1ccc(CCNC(=O)CCCCCNc2nc(=S)[nH]c3ccccc23)cc1OC | -2 | 0 | 2 | -5 | -1 | -9 | /
CN(CC(=O)Nc1cccc(F)c1)C(=O)c1cc(S(=O)(=O)N2CCCCC2)ccc1N1CCOCC1 | -17 | 0 | 17 | 6 | 2 | 0 | /
O=C(COc1ccc2c(c1)OCO2)Nc1ccc2c(c1)oc1ccccc12 | -6 | 0 | 6 | 81* | -10 | -1 | 3
Cc1cc(OCC(=O)Nc2sc3c(c2C#N)CC(C)(C)NC3(C)C)c(C(C)C)cc1Cl | 19 | 1 | -19 | 62* | 5 | -10 | -1
O=S1(=O)N=C(N(Cc2cccs2)c2ccc(O)cc2)c2ccccc21 | 6 | 0 | -6 | -3 | -10 | -3 | /
CCN1CCN(S(=O)(=O)Cc2ccccc2Cl)CC1 | -6 | 1 | 6 | -2 | 7 | -23 | /
COc1ccccc1C(=O)NC(=O)COC(=O)c1cnccn1 | / | / | / | / | 1 | 4 | /
CN(C)CCCN1C(=O)c2cccc3c(Br)ccc(c23)C1=O | -26 | 1 | 26 | 32* | 0 | -3 | 3
Cc1ccccc1CNC(=O)C1CCCN(c2nnc(C)c3c(C)n(-c4ccccc4)nc23)C1 (configuration not stated) | 5 | 1 | -5 | 18* | -8 | -15 | -4
Cc1cccc(N2CCN(C(=O)c3ccc(Cl)c(NC4=NC5CS(=O)(=O)CC5S4)c3)CC2C)c1 (configuration not stated) | -2 | -1 | 2 | -2 | -1 | 1 | /
Nc1nc(SCC(=O)O)[nH]c(=O)c1NC(=O)c1ccco1 | -2 | 0 | 2 | -3 | -2 | -2 | /
CCN(CC)C(=O)Cn1cc(C(=O)C(=O)Nc2ccc3c(c2)OCO3)c2ccccc21 | / | / | / | / | -11 | -6 | /
O=S(=O)(Nc1ccc2c(c1)nc1n2CCN(Cc2ccccc2)C1)c1ccc(Cl)cc1 | -13 | 0 | 13 | 23* | -7 | 10 | -9
Cc1cc(=O)oc2cc(NC(=O)CCOc3ccccc3)ccc12 | / | -3 | / | 21* | 3 | -5 | 2
CCSc1nc2c(c(=O)[nH]1)C(c1ccncc1)C(C(=O)OC(C)C)=C(C)N2 (configuration not stated) | -9 | 2 | 9 | -3 | -3 | -6 | /
COC(=O)COc1ccc2oc(=O)cc(-c3cc4cccc(OC)c4o3)c2c1 | -37 | 1 | 37 | 52* | -8 | -10 | 1
